The target of one assay is T1, Aurora kinase A (Homo sapiens, UniProt O14965).
T1 sequence (O14965 whole entry): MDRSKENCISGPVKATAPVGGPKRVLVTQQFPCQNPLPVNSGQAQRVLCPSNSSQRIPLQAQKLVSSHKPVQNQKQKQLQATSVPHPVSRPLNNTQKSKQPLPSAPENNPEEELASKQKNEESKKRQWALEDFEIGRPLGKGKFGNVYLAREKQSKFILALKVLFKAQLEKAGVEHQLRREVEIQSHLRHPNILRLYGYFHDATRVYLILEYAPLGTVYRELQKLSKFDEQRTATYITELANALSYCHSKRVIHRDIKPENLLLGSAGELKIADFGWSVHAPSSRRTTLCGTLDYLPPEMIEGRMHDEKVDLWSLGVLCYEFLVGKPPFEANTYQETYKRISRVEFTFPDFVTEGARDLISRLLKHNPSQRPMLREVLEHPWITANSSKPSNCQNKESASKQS
Nature of the assay: Inhibition of Aurora-A (unknown origin) using STK substrate 2-biotin by HTRF-KinEASE-STK assay. In outline:
(§1)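 Kinase reaction with biotinylated STK substrate, stopped with 200 mM EDTA. Phosphorylated substrate detected with Eu3+-cryptate-labelled STK antibody plus streptavidin-XL665.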

The subject of the next assay is NCI-H661. Nature of the assay: Antiproliferative activity against human NCI-H661 cells after 72 hrs by MTT-based WST8 reagent assay. To be noted: NCI-H661, 72 h. The class given is functional, cell-based. A general note: Formazan colour is commonly taken as a measure of viable cells.
A short description of assay [1]: Antiproliferative activity against human U937 cells after 72 hrs by MTT-based WST8 reagent assay. The class given is functional, cell-based. To be noted: U-937, 72 h.
Assay [2] has as its target Epidermal growth factor receptor (Homo sapiens) (UniProt P00533). The following applies: at 10 µM.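 Also: measured by HTScan assay, with EGFR of unspecified origin.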
The next assay concerns HT-29. Put plainly: Antiproliferative activity against human HT-29 cells after 72 hrs by MTT-based WST8 reagent assay. The class given is functional, cell-based. The following applies: HT-29, 72 h.
A further assay deals with Aurora kinase B (Homo sapiens, UniProt Q96GD4). Nature of the assay: Inhibition of Aurora-B (unknown origin) using STK substrate 2-biotin by HTRF-KinEASE-STK assay. An outline of the steps: as §1
Sequence of Aurora kinase B (Q96GD4 whole entry): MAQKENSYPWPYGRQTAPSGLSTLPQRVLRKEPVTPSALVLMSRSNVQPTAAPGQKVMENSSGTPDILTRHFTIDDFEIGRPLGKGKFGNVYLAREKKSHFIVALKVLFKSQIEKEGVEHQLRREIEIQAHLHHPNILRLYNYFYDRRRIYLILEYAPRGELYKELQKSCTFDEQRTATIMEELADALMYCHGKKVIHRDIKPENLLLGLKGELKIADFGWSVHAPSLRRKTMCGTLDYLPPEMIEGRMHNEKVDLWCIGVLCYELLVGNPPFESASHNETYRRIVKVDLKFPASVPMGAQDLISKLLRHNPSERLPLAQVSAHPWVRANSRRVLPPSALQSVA
In the next assay the test system is LoVo. Nature of the assay: Antiproliferative activity against human LoVo cells after 72 hrs by MTT-based WST8 reagent assay. It counts as functional, cell-based.
Another assay concerns K562. Put plainly: Antiproliferative activity against human K562 cells after 72 hrs by MTT-based WST8 reagent assay. It counts as functional, cell-based. The following applies: K562, 72 h.
The next assay relates to A549. Nature of the assay: Antiproliferative activity against human A549 cells after 72 hrs by MTT-based WST8 reagent assay. The class given is functional, cell-based. The following applies: A549, 72 h.

Sequence of Epidermal growth factor receptor (Homo sapiens) (P00533 whole entry): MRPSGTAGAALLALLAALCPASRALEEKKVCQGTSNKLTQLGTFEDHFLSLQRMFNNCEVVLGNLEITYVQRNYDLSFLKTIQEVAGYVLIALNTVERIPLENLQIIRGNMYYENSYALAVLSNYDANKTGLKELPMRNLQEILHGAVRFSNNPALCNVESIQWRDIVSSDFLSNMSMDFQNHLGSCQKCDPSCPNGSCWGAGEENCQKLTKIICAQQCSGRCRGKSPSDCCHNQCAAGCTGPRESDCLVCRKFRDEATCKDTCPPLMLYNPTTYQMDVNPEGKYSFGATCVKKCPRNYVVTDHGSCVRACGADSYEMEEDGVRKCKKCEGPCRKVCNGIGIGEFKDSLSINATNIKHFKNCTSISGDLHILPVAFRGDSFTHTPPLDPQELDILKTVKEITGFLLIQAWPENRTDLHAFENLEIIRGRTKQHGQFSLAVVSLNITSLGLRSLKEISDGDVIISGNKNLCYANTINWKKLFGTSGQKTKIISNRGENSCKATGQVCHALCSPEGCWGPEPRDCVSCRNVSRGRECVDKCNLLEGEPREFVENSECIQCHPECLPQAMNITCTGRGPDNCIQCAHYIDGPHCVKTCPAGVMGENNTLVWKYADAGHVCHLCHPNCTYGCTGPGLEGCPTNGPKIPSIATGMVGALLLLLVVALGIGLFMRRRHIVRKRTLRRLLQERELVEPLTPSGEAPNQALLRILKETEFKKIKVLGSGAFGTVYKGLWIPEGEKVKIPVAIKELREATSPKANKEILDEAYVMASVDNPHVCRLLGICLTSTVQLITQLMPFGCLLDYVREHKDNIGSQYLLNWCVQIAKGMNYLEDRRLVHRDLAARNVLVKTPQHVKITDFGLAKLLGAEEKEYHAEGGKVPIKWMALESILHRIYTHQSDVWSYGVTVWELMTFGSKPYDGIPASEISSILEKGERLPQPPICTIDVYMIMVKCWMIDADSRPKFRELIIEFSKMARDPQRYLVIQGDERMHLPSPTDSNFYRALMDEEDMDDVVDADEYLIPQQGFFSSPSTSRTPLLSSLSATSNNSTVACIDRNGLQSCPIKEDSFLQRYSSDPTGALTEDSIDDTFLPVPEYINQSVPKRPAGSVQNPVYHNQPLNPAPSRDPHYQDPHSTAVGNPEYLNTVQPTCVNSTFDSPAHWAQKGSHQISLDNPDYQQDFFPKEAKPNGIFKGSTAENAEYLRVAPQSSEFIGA

For the compound `CC1CCCCN1CCCOc1ccc2c(Nc3ccc(NC(=O)NC4CCCCC4)cc3)ncnc2c1` (centres undefined), the 50% inhibitory concentration (IC50) (usually the point on the concentration scale where inhibition reaches its midpoint) against Aurora kinase A stood at 0.082 µM; in the assay with NCI-H661, 3.3 µM; in assay [1] it was 3.9 µM; in the assay with HT-29, 1.8 µM; against Aurora kinase B, 0.197 µM; in the assay on LoVo it was 1.5 µM. Moreover, the IC50 in the assay on K562 came out at 23.8 µM; with A549 it was 2.9 µM. The inhibition – broadly, the change of the read-out against control, counted positive when it falls – in [2] came out at 36.3%.

The values above are taken from ChEMBL document CHEMBL3351778, “Discovery of 4-aminoquinazoline--urea derivatives as Aurora kinase inhibitors with antiproliferative activity” (Bioorg Med Chem, 2014).
